In article PMC8567357 (ACS Omega, 2021):
Like-named read-outs stand apart in the source and are kept apart here.

Assays:
Cytotoxicity assay [1] = type: cell-based, human; settings: human, HCT-116 cells (colorectal cancer cell line)
Method in brief: (§1)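 ATCC-sourced cells were cultured 24 h at 37 °C in 5% CO₂ with test compound (25, 50, 75, 100, 200, 400 μg) diluted in DMEM with 10% FBS. LDH released into the supernatant was measured by end-point ELISA, with OD read at 550 nm. Controls were 0.1% Triton X-100 (positive) and medium alone (negative). Viability is % OD relative to control, at 100 μg final, mean ± SD (n = 2). IC50 was taken from the viability-versus-concentration plot.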

HCT-116 cells = test: Cytotoxicity assay; type: cell-based, human; settings: for IC50: Homo sapiens
Method in brief: as §1

LoVo cells = test: Cytotoxicity assay; type: cell-based, human; settings: for IC50: Homo sapiens, LoVo
Method in brief: as §1

Cytotoxicity assay [2] = type: cell-based, human; settings: human, LoVo cells (colorectal cancer cell line)
Method in brief: as §1

E. coli (ATCC 25922) = test: Antibacterial assay; type: cell-based; settings: Escherichia coli
Method in brief: (§2)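 Hospital-collected standard isolates were grown fresh on nutrient agar and suspended in nutrient broth to 0.5 McFarland. Test compound was mixed with 2 × 10⁷ CFU/mL in sterile BHI and shaken 60 min at 37 °C. Samples were serially diluted in BHI, plated, and incubated 24 h at 37 °C. Residual CFU were compared with the initial inoculum. IC50 is the mean of two measurements. Ampicillin was the positive reference.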

[3] = DPPH radical scavenging effect; settings: for IC50: read-out: DPPH mean IC50
Method in brief: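 Ethanolic DPPH was mixed with an equal volume of each sample concentration, shaken, and kept 1 h at room temperature in the dark. Residual DPPH absorbance was read at 519 nm against a control without test compound. BHT was the positive control. Scavenging % was calculated from compound and control absorbances. IC50 was taken from the scavenging-versus-concentration plot. Values are means of two determinations ± SD.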

[4] = molecular target: purified recombinant human LDHA protein (Homo sapiens, UniProt P00338); test: Lactate dehydrogenase; type: biochemical; settings: for inhibition at 100 µg/mL: read-out: LDHA mean inhibitory % ± SD
[5] = molecular target: Pyruvate Dehydrogenase Kinase-1 (PDK-1) (Homo sapiens, UniProt Q15118); test: Pyruvate dehydrogenase kinase; type: biochemical; settings: for inhibition at 100 µg/mL: read-out: PDK-1 mean inhibitory % ± SD
Method in brief: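 PDK-1 activity measured by the Kinase-Glo luminescent method. Wells held 10× assay buffer (250 mM Tris–HCl, 50 mM MgCl₂, 5 mM EGTA, 10 mM EDTA, 10 mM DTT), test compound (25–300 μg), and added solutions of PDH E1 (10 μM), ATP (10 μM) and PDK-1 (20 μM) in KCl/K₃PO₄/MgCl₂ buffer. Incubated 30 min at 37 °C, then Kinase-Glo reagent for 10 min at room temperature, and luminescence read. Controls: PBS or 1% DMSO; sodium dichloroacetate 1000 μM as reference. Mean ± SD of two replicates.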

[6] = test system: Enterococcus faecalis (ATCC 29122); test: Antibacterial assay; type: cell-based; settings: ATCC29122, read-out: Enterococcus faecalis mean IC50 (μM)
Method in brief: as §2

[7] = HCT-116, read-out: HCT-116 mean IC50 (μM)
[8] = HCT-116, read-out: HCT-116 mean IC50 (μg/mL) ± SD
[9] = read-out: LoVo cells mean IC50 (μM)
[10] = read-out: LoVo cells mean IC50 (μg/mL) ± SD
[11] = ATCC25922, read-out: E. coli mean IC50 (μM)
[12] = ATCC25922, read-out: E. coli mean IC50 (μg/mL) ± SD
[13] = LDHA IC50 (μg/mL) ± SD, mean of two determinations
[14] = PDK1 IC50 (μg/mL) ± SD, mean of two determinations

Pyruvate Dehydrogenase Kinase-1 (PDK-1), sequence (Q15118 29-436): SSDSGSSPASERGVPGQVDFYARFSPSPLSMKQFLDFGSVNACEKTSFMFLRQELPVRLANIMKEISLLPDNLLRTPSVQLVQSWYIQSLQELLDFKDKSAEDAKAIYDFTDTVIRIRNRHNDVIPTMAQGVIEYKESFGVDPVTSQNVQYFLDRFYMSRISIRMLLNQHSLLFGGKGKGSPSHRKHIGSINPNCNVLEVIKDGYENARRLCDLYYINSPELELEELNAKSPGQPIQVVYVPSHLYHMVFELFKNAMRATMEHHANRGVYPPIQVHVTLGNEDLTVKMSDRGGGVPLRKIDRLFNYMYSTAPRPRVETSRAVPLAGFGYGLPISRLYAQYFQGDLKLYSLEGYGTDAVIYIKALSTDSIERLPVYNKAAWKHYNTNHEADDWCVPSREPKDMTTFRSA

Molecule	IC50 (E. coli (ATCC 25922); [11]) [µM]	IC50 (E. coli (ATCC 25922); [12]) [µg/mL]	DPPH mean IC50 (μg/mL) ± SD [3] [µg/mL]	IC50 [3] [mM]	IC50 ([4]; LDHA IC50 (μM)) [µM]	IC50 [4, 13] [µM]	inhibition at 100 µg/mL [4] [%]	IC50 ([5]; PDK1 IC50 (μM)) [µM]	IC50 [5, 14] [µM]	inhibition at 100 µg/mL [5] [%]	IC50 [6] [µM]	viability at 24 h, 100 μg/mL (Cytotoxicity assay [1]) [%]	IC50 (HCT-116 cells; [7]) [µM]	IC50 (HCT-116 cells; [8]) [µg/mL]	IC50 (LoVo cells; [9]) [µM]	IC50 (LoVo cells; [10]) [µg/mL]	viability at 24 h, 100 μg/mL (Cytotoxicity assay [2]) [%]	mean % of viable HCT-116 cell (positive control) (HCT-116 cells; 0.1% in assay medium) [%]	mean % of viable LoVo cells (positive control) (LoVo cells; 0.1% in assay medium) [%]
N#Cc1c(N2C(=O)CCC2=O)sc2c1CCC(c1ccccc1)C2 (stereo not drawn) [compound 7, 2-(2,5-Dioxopyrrolidin-1-yl)-6-phenyl-4,5,6,7-tetrahydrobenzo[b]thiophene-3-carbonitrile]	82.9	27.9 ± 2.26	222.5 ± 17.68	0.661	276	276	48.8 ± 5.3	428	428	35.9 ± 4.1	83.5	47.2 ± 1.06	288	97 ± 2.83	323	108 ± 3.54	51.5 ± 2.12		
N#Cc1c(N)sc2c1CCCC2 [1c, 2-amino-4,5,6,7-tetrahydro-benzo[b]thiophene-3-carbonitrile]	147	26.2 ± 1.06	332.5 ± 17.68	1.87			23.1 ± 3.05			11.2 ± 3.18	119								
N#Cc1c(N)sc2c1CCC(c1ccccc1)C2 (stereo not drawn) [compound 1b, 2-amino-6-phenyl-4,5,6,7-tetrahydrobenzo[b]thiophene-3-carbonitrile]			110.0 ± 14.14	0.432	252	252	74.1 ± 2.97	224	224	87 ± 2.83	83.4	53.5 ± 2.12					56.5 ± 0.71		
COc1ccc(C=Nc2sc3c(c2C#N)CCCC3)cc1O [compound 11, 2-((3-Hydroxy-4-methoxybenzylidene)amino)-4,5,6,7-tetrahydrobenzo[b]thiophene-3-carbonitrile]	181	56.6 ± 1.98	332.5 ± 17.68	1.06			29.6 ± 1.98			23.7 ± 2.4	126	60.5 ± 2.12	403	126 ± 4.25	474	148 ± 4.24	63.8 ± 1.77		
CC1(C)S[C@@H]2[C@H](NC(=O)[C@H](N)c3ccccc3)C(=O)N2[C@H]1C(=O)O [ampicillin, reference compound]	58	20.2 ± 1.77									36.5								
CN(C)C=Nc1sc2c(c1C#N)CCC(c1ccccc1)C2 (stereo not drawn) [compound 9, N′-(3-Cyano-6-phenyl-4,5,6,7-tetrahydrobenzo[b]thiophen-2-yl)-N,N-dimethyl Formamidine]	94.9	29.4 ± 1.2	210.0 ± 28.28	0.679			32.6 ± 2.33			36.5 ± 2.12	111	69 ± 1.41	524	162 ± 4.24	642	198 ± 4.95	71.8 ± 2.55		
Cc1cc(C(C)(C)C)c(O)c(C(C)(C)C)c1 [BHT, butylated hydroxy toluene, reference compound]			54.0 ± 5.66	0.245															
Triton X-100 [reference compound]																		0.00	0.00
CCOC(=O)c1c(N)sc2c1CCC(c1ccccc1)C2 (stereo not drawn) [compound 1a, 2-amino-6-phenyl-4,5,6,7-tetrahydrobenzo[b]thiophene-3-carboxylic acid ethyl ester]	82.6	24.9 ± 0.99	390.5 ± 13.44	1.3			19.2 ± 3.18			12.3 ± 1.91	146								

Continued, in another order:

IC50 (E. coli (ATCC 25922); [11]) [µM]	IC50 (E. coli (ATCC 25922); [12]) [µg/mL]	DPPH mean IC50 (μg/mL) ± SD [3] [µg/mL]	IC50 [3] [mM]	IC50 ([4]; LDHA IC50 (μM)) [µM]	IC50 [4, 13] [µM]	inhibition at 100 µg/mL [4] [%]	IC50 ([5]; PDK1 IC50 (μM)) [µM]	IC50 [5, 14] [µM]	inhibition at 100 µg/mL [5] [%]	IC50 [6] [µM]	Molecule	viability at 24 h, 100 μg/mL (Cytotoxicity assay [1]) [%]	IC50 (HCT-116 cells; [7]) [µM]	IC50 (HCT-116 cells; [8]) [µg/mL]	IC50 (LoVo cells; [9]) [µM]	IC50 (LoVo cells; [10]) [µg/mL]	viability at 24 h, 100 μg/mL (Cytotoxicity assay [2]) [%]	mean % of viable HCT-116 cell (positive control) (HCT-116 cells; 0.1% in assay medium) [%]	mean % of viable LoVo cells (positive control) (LoVo cells; 0.1% in assay medium) [%]
89.4	36.8 ± 1.7	595.0 ± 21.21	1.45			18.4 ± 1.98			18.4 ± 1.98	90.6	CCOC(=O)c1c(NC(=O)c2cccs2)sc2c1CCC(c1ccccc1)C2 (stereo not drawn) [3e, Ethyl 6-Phenyl-2-(thiophene-2-carboxamido)-4,5,6,7-tetrahydrobenzo[b] thiophene-3-carboxylate]								
		130.0 ± 14.14	0.398	892	891	19.3 ± 0.85	302	302	51.5 ± 3.54	83.5	CCOC(=O)Nc1sc2c(c1C#N)CCC(c1ccccc1)C2 (stereo not drawn) [compound 3b, Ethyl (3-Cyano-6-phenyl-4,5,6,7-tetrahydrobenzo[b]thiophen-2-yl)carbamate]	28 ± 1.41	218	71 ± 2.83	250	81.5 ± 3.54	35.5 ± 2.12		
72.4	27.1 ± 0.35	665.0 ± 21.21	1.78			28.8 ± 2.06			21.5 ± 2.4	102	CCOC(=O)Nc1sc2c(c1C(=O)OCC)CCC(c1ccccc1)C2 (stereo not drawn) [3a, Ethyl 2-((Ethoxycarbonyl)amino)-6-phenyl-4,5,6,7-tetrahydrobenzo[b]thiophene-3-carboxylate]								
62.8	26.9 ± 0.57	440.0 ± 28.28	1.03			30.8 ± 1.7			41 ± 2.83	62.2	CCOC(=O)c1c(NC(=O)CN2CCOCC2)sc2c1CCC(c1ccccc1)C2 (stereo not drawn) [5a, Ethyl 2-(2-Morpholinoacetamido)-6-phenyl-4,5,6,7-tetrahydrobenzo[b]thiophene-3-carboxylate]								
